The text below walks through data of ChEMBL document CHEMBL4396917, “Synthesis and biological evaluation of novel benzylidene-succinimide derivatives as noncytotoxic antiangiogenic inhibitors with anticolorectal cancer activity in vivo” (Eur J Med Chem, 2019).

A word on the inhibition: it is the change of the read-out against control, counted positive when it falls. One may read the IC50 as the concentration that gives 50% inhibition.

The source made the active and inactive calls. The calls are words filed in the database; no cut-off is given here.

The subject of data set [1] is HUVEC. In words: Effect on total AKT expression in VEGF-induced HUVEC at 1 to 20 uM pre-incubated for 2 hrs followed by VEGF stimulation and measured after 15 mins by Western blot analysis. The data set is classed as ADME, cell-based. The conditions noted are these: human, 0.25 h. A digest of the protocol: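 HUVECs serum-starved overnight, pretreated with compound (methods: 1, 2.5, 5, 10 μM for 2 h; legend: 1, 5, 10, 20 μM for 1.5 h), then VEGF 50 ng/mL (methods: VEGF165, 15 min; legend: 30 min); lysates equalized by Bradford, ~20 μg protein resolved on gradient SDS-PAGE, immunoblotted, ECL detection.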

The target of data set [2] is Vascular endothelial growth factor receptor 2 (Homo sapiens) (UniProt P35968). The data set is described as follows: Inhibition of VEGFR2 in VEGF-stimulated HUVEC assessed as downregulation of Src phosphorylation at Tyr416 residue at 1 to 10 uM pre-incubated for 2 hrs followed by VEGF stimulation and measured after 15 mins by Western blot analysis. The data set is classed as cell-based. (In general: Immunoblotting shows a protein as a band on a membrane.)

In data set [3] the test system is HUVEC. The data set is described as follows: Induction of apoptosis in VEGF-stimulated HUVEC assessed as early apoptotic cells at 1 uM after 24 hrs by Annexin V-FITC/propidium iodide staining based flow cytometric analysis (reference value: 7%). It is filed as cell-based. The conditions noted are these: human. The method, boiled down:
(§1)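 HUVECs plated at 5×10^5 per well and treated 24 h with 1, 5, 10 or 20 μM. Detached and adherent cells were pooled, washed in ice-cold PBS and resuspended in fresh medium. 1×10^5 cells were stained with annexin-V-FITC in annexin-V buffer for 20 min in the dark, then PI (50 μg/mL) was added. Read-out by flow cytometry.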
(In general: Flow cytometry measures light scatter and fluorescence of single cells or particles in a stream.)

The target of data set [4] is Vascular endothelial growth factor receptor 2 (Homo sapiens) (UniProt P35968). In words: Inhibition of VEGFR2 in VEGF-stimulated HUVEC assessed as downregulation of ERK1/2 phosphorylation at Thr202/Tyr204 residues at 1 to 10 uM pre-incubated for 2 hrs followed by VEGF stimulation and measured after 15 mins by Western blot analysis. The data set is classed as cell-based. A digest of the protocol:
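HUVECs serum-starved overnight, pretreated 2 h with 1, 2.5, 5 or 10 μM compound, then stimulated 15 min with 50 ng/mL VEGF165. Lysed in Tris/EDTA/Triton/deoxycholate/SDS buffer with phosphatase and protease inhibitors. Protein equalized by Bradford, about 20 μg resolved on gradient SDS-PAGE. Blots probed for phospho and total VEGFR2 (Tyr1175), ERK1/2 (Thr202/Tyr204) and AKT (Ser473) against actin, with HRP/ECL detection.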

Data set [5] is described as follows: Induction of apoptosis in VEGF-stimulated HUVEC assessed as viable cells at 5 uM after 24 hrs by Annexin V-FITC/propidium iodide staining based flow cytometric analysis (reference value: 69.6%). The data set is classed as cell-based. The conditions noted are these: human, read-out: Activity. The method, boiled down: as §1
In data set [6] the test system is HT-29. The data set is described as follows: Inhibition of Akt/mTOR signalling in human HT-29 cells assessed as reduction in mTOR phosphorylation at Ser2448 residue incubated for 24 hrs by immunoblot analysis. It is filed as cell-based. The method, boiled down:
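HT29 cells were exposed to the indicated concentrations for 24 h. Cell lysates were then immunoblotted for the phosphorylated proteins.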

For data set [7], the system named is HT-29. The data set is described as follows: Induction of apoptosis in human HT-29 cells assessed as early apoptotic cells at 5 uM after 24 hrs by Annexin V-FITC/propidium iodide staining based flow cytometric analysis (reference value: 1.9 to 5.3%). Particulars: ht-29, 24 h. It is filed as cell-based.
The test system of data set [8] is HT-29. In words: Induction of apoptosis in human HT-29 cells assessed as necrotic cells at 5 uM after 24 hrs by Annexin V-FITC/propidium iodide staining based flow cytometric analysis (reference value: 1.3 to 3.9%). It is filed as cell-based. Particulars: ht-29, 24 h.
The subject of data set [9] is HUVEC. In words: Antimigratory activity in HUVEC assessed as reduction in VEGF-induced cell migration at 2.5 uM measured after 12 hrs by wound healing assay relative to control. It is filed as functional. Particulars: Homo sapiens. A digest of the protocol: (§2)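 Confluent HUVECs starved 12 h in M200 with 2% FBS, scratched with pipette tip; fresh M200 with 25 ng/mL VEGF plus vehicle, 2.5 μM sunitinib or compound (1, 2.5 μM); wound imaged at 0, 6, 12 and 24 h by inverted microscopy.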

The target of data set [10] is Vascular endothelial growth factor receptor 2 (Homo sapiens) (UniProt P35968). In words: Inhibition of VEGFR2 in VEGF-stimulated HUVEC assessed as downregulation of STAT3 phosphorylation at Tyr705 residue at 1 to 10 uM pre-incubated for 2 hrs followed by VEGF stimulation and measured after 15 mins by Western blot analysis. It is filed as cell-based.
In data set [11] the test system is HUVEC. The data set is described as follows: Induction of apoptosis in VEGF-stimulated HUVEC assessed as late apoptotic cells at 1 uM after 24 hrs by Annexin V-FITC/propidium iodide staining based flow cytometric analysis (reference value: 11.3%). It is filed as cell-based. The conditions noted are these: human. The method, boiled down: as §1
The test system of data set [12] is HUVEC. The data set is described as follows: Antiangiogenic activity in HUVEC assessed as inhibition of VEGF-induced capillary like tube formation at 2.5 uM preincubated with VEGF for 20 mins followed by compound addition measured after 6 hrs by matrigel based tube formation assay relative to control. The data set is classed as functional. Particulars: Homo sapiens. The method, boiled down:
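Matrigel (100 μL) set 1 h at 37°C; 2×10⁴ HUVECs in M200 with 10% FBS added per well plus 10 ng/mL VEGF; compound added after 20 min; incubated 6 h at 37°C, then capillary-like structures photographed.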

The test system of data set [13] is HT-29. In words: Antitumor activity against human HT-29 cells xenografted in mouse assessed as reduction in cell proliferation in tumor at 20 to 60 mg/kg, po administered every other day for 3 weeks and measured at 20 days post treatment by Ki-67 staining based assay. The data set is classed as functional, organism-based. Background: In xenograft studies the graft and the host belong to different species.

In data set [14] the test system is HUVEC. The data set is described as follows: Antiangiogenic activity against VEGF-induced HUVEC assessed as inhibition of cell proliferation preincubated for 30 mins followed by VEGF addition measured after 24 hrs by MTT assay. The data set is classed as functional, cell-based. The conditions noted are these: Homo sapiens. A digest of the protocol:
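HUVECs seeded 24 h, starved 16 h in M200 with 2% FBS, pretreated 30 min with compound at 0.1, 1, 10, 20 or 40 μM, then stimulated with VEGF (25 ng/mL) for 24 h; viability read by MTT; IC50 determined.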

Data set [15] deals with HUVEC. In words: Antimigratory activity in HUVEC assessed as reduction in VEGF-induced cell migration at 2.5 uM measured after 6 hrs by wound healing assay relative to control. The data set is classed as functional. Particulars: Homo sapiens. The method, boiled down: as §2
Data set [16] concerns HUVEC. The data set is described as follows: Induction of apoptosis in VEGF-stimulated HUVEC assessed as caspase-3 cleavage at 1 to 20 uM by Western blot analysis. The data set is classed as cell-based. Particulars: human.
Data set [17] relates to HUVEC. In words: Antiinvasive activity in HUVEC assessed as inhibition of VEGF-induced cell invasion at 5 uM after 6 hrs by crystal violet staining based transwell assay relative to control. It is filed as functional. The conditions noted are these: Homo sapiens. A digest of the protocol: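 Transwell: 1×10⁴ HUVECs in serum-free M200 in top chamber with vehicle or compound; bottom chamber M200 with 10% FBS; 6 h at 37°C; cells on membrane underside fixed in 4% paraformaldehyde, stained 0.1% crystal violet, imaged and counted.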

In data set [18] the test system is Chorioallantoic membrane. In words: Antiangiogenic activity in Leghorn chicken fertilized egg chorioallantoic membrane at 10 nM/egg measured after 48 hrs by CAM assay. It is filed as functional, tissue-based. Particulars: Gallus gallus. The method, boiled down:
(§3)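 Fertile Leghorn eggs incubated at 37.8°C, 40% humidity; window opened on day 7; compound, sunitinib or 0.9% NaCl mixed with DMSO applied on filter paper onto CAM; 48 h incubation, methanol fixation, photography; nascent vessels counted.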

In data set [19] the test system is HT-29. The data set is described as follows: Induction of apoptosis in human HT-29 cells assessed as necrotic cells at 1 uM after 24 hrs by Annexin V-FITC/propidium iodide staining based flow cytometric analysis (reference value: 3.9%). It is filed as cell-based. The conditions noted are these: ht-29, 24 h.
Data set [20] has as its system Chorioallantoic membrane. In words: Antiangiogenic activity in Leghorn chicken fertilized egg chorioallantoic membrane assessed as reduction in number of blood vessel formation at 20 nmol measured after 48 hrs by CAM assay relative to saline treated control. It is filed as functional, tissue-based. The conditions noted are these: Gallus gallus. A digest of the protocol:
as §3

Vascular endothelial growth factor receptor 2 (Homo sapiens), sequence (P35968 whole entry): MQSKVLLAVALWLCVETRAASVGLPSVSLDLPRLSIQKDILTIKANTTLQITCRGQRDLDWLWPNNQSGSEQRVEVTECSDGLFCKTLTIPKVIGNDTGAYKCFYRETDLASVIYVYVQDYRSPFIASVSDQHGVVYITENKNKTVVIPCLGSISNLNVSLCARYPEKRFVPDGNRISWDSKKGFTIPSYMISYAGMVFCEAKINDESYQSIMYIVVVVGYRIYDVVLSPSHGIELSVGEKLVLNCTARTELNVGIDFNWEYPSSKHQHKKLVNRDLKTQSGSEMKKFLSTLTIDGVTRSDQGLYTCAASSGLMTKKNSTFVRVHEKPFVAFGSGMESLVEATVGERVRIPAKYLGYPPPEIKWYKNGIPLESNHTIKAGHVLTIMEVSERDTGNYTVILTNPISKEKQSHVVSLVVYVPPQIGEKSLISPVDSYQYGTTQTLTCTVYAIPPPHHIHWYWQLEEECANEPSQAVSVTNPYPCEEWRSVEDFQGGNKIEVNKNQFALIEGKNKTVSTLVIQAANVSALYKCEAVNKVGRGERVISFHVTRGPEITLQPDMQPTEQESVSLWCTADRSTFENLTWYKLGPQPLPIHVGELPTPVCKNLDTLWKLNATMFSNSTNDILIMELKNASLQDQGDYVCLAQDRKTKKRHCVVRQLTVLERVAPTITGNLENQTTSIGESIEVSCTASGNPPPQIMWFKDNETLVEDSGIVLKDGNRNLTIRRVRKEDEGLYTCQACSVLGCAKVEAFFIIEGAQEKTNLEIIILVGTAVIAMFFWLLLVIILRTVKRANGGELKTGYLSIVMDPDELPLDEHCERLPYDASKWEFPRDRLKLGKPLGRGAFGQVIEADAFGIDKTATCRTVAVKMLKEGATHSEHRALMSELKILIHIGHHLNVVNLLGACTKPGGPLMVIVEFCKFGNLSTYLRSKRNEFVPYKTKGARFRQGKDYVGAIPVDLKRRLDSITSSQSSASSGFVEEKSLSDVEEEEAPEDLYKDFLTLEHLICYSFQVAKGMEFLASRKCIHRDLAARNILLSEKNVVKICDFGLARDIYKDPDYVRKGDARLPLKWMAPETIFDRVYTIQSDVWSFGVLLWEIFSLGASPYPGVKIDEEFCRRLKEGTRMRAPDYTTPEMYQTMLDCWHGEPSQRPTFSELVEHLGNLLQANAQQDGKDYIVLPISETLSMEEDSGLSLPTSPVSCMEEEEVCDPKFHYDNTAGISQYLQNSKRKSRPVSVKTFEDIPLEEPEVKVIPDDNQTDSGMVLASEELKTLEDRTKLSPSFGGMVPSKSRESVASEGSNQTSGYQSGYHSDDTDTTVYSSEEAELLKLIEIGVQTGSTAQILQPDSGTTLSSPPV

`COc1ccc(NC(=O)c2cccc(/C=C3\CC(=O)N(c4ccc(C)cc4)C3=O)c2)cc1`: the Activity entry in the data set on HUVEC [1] was “Not Active”; in the data set on HUVEC [3], 10.7%; in the data set on HT-29 [7], 1.2 to 5.4%; with HT-29 [8], 0.8 to 4.7%; in the data set with HUVEC [11] it was 10.4%; in the data set with HUVEC [16], “Non-Toxic”. Also, the Activity in the data set with HT-29 [19] came out at 4.4%. Also, the inhibition result (in data set [2]; in [4]; in data set [10]; with HT-29 [13]) was “Active” in each case. Besides, the viability at 24 h, 5 µM in data set [5] amounted to 75.4%. Moreover, the inhibition result in the data set on HT-29 [6] was “Dose-dependent effect”; with Chorioallantoic membrane [20] it was 96.4%. The results for the inhibition at 2.5 µM in the data set on HUVEC [9], in the data set on HUVEC [12] and in the data set with HUVEC [15] were 50%, 73% and 30%, respectively. Also, in the data set with HUVEC [14], the concentration for half-maximal inhibition (IC50) is 8.56 µM. Further, the inhibition at 5 µM in the data set with HUVEC [17] worked out at 40%. Besides, the outcome with Chorioallantoic membrane [18] was Active.
